Key:
[1] = Half life in Sprague-Dawley rat at 5 mg/kg, iv measured upto 24 hrs by LC/MS/MS analysis; assay type: ADME, organism-based; settings: in vivo
[2] = target: Leucine-rich repeat serine/threonine-protein kinase 2 (Homo sapiens, UniProt Q5S007); test: Inhibition of human LRRK2 at 1 uM using RLGRDKYKTLRQIRQ as substrate after 40 mins in presence of [gamma-33ATP] by scintillation counting based radiometry assay relative to control
[3] = tested on: MV4-11; test: Induction of cell cylce arrest in human MV4-11 cells assessed as accumulation of cells at G1 phase at 3 uM after 72 hrs by RNase A/propidium iodide staining based flow cytometry (reference value: 64.41%); assay type: functional
How it was run: (§1)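 MV4-11 cells were seeded at 8 × 10⁴, held overnight at 37 °C with 5% CO2, then treated 72 h at 3 or 10 µM against a DMSO diluent control. Pellets were fixed in 70% ethanol on ice for 15 min, then stained 1 h at room temperature with PI, 0.1 mg/mL RNase A and 0.05% Triton X-100. Sub-G1, G1, S and G2/M fractions were read by flow cytometry.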

[4] = Oral bioavailability in Sprague-Dawley rat at 20 mg/kg measured upto 24 hrs by LC/MS/MS analysis; assay type: ADME, organism-based; settings: in vivo
[5] = tested on: MV4-11; test: Induction of apoptosis in human MV4-11 cells assessed as viable cells at 3 uM after 72 hrs by Annexin V FITC/PI staining based flow cytometry analysis (reference value: 93.63%); assay type: functional; settings: read-out: Activity
[6] = tested on: MV4-11; test: Induction of cell cylce arrest in human MV4-11 cells assessed as accumulation of cells at S phase at 10 uM after 72 hrs by RNase A/propidium iodide staining based flow cytometry (reference value: 18.81%); assay type: functional; how it was run: as §1
[7] = Half life in BALB/c mouse at 10 mg/kg, po measured upto 24 hrs by LC/MS/MS analysis; assay type: ADME, organism-based; settings: in vivo
[8] = tested on: MV4-11; test: Induction of cell cylce arrest in human MV4-11 cells assessed as accumulation of cells at G2 phase at 10 uM after 72 hrs by RNase A/propidium iodide staining based flow cytometry (reference value: 12.61%); assay type: functional; how it was run: as §1
[9] = tested on: U-937; test: Antiproliferative activity against human U937 cells assessed as growth inhibition incubated for 72 hrs by MTT assay; assay type: functional
[10] = tested on: MOLM-13; test: Antiproliferative activity against human MOLM-13 cells assessed as growth inhibition incubated for 72 hrs by MTT assay; assay type: functional
[11] = Tmax in BALB/c mouse at 2 mg/kg, iv measured upto 24 hrs by LC/MS/MS analysis; assay type: ADME, organism-based; settings: in vivo
[12] = target: Macrophage colony-stimulating factor 1 receptor (Homo sapiens, UniProt P07333); test: Inhibition of human CSF1R at 1 uM using KKKSPGEYVNIEFG as substrate incubated for 40 mins in presence of [gamma-33ATP] by scintillation counting based radiometry assay relative to control
Macrophage colony-stimulating factor 1 receptor, sequence (P07333 whole entry): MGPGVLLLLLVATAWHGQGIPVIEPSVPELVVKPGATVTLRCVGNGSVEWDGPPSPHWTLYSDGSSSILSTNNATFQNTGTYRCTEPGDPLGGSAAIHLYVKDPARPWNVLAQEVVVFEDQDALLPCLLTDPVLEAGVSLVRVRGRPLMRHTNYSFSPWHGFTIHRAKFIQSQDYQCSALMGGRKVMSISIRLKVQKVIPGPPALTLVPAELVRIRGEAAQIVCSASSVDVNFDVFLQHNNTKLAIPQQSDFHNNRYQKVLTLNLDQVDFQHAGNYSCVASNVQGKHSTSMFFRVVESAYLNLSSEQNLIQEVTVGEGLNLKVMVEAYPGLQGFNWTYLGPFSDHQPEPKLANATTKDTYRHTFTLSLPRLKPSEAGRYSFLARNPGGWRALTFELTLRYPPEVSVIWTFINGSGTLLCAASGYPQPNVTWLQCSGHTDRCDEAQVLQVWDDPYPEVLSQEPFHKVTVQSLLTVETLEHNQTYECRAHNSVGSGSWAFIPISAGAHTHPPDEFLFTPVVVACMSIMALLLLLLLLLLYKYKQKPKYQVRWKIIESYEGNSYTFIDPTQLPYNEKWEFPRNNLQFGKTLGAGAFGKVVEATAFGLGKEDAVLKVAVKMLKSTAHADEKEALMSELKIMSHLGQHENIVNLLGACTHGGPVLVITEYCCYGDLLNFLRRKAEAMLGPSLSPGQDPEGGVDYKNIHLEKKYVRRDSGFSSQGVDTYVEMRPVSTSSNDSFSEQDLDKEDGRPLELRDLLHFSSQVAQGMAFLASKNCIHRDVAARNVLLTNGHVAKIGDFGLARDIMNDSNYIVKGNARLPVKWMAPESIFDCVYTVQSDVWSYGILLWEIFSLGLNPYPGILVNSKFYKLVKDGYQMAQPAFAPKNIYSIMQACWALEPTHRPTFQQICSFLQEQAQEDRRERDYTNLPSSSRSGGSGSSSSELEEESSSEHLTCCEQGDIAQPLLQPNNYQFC

[13] = Oral bioavailability in BALB/c mouse at 10 mg/kg measured upto 24 hrs by LC/MS/MS analysis; assay type: ADME, organism-based; settings: in vivo
[14] = tested on: MDA-MB-468; test: Antiproliferative activity against human MDA-MB-468 cells assessed as growth inhibition incubated for 72 hrs by MTT assay; assay type: functional
[15] = tested on: MV4-11; test: Induction of apoptosis in human MV4-11 cells assessed as viable cells at 10 uM after 72 hrs by Annexin V FITC/PI staining based flow cytometry analysis (reference value: 93.63%); assay type: functional; settings: read-out: Activity
[16] = Half life in Sprague-Dawley rat at 20 mg/kg, po measured upto 24 hrs by LC/MS/MS analysis; assay type: ADME, organism-based; settings: in vivo
[17] = tested on: MV4-11; test: Induction of apoptosis in human MV4-11 cells assessed as late apoptotic cells at 3 uM after 72 hrs by Annexin V FITC/PI staining based flow cytometry analysis (reference value: 3.41%); assay type: functional
[18] = Clearance in Sprague-Dawley rat at 5 mg/kg, iv measured upto 24 hrs by LC/MS/MS analysis; assay type: ADME, organism-based; settings: in vivo
[19] = tested on: MV4-11; test: Induction of apoptosis in human MV4-11 cells assessed as necrotic cells at 10 uM after 72 hrs by Annexin V FITC/PI staining based flow cytometry analysis (reference value: 0.23%); assay type: functional
[20] = Dissociation constant, pKa of the compound by fast UV-spectrometric titration method; assay type: physicochemical
[21] = target: Receptor-type tyrosine-protein kinase FLT3 (Homo sapiens) (UniProt P36888); test: Inhibition of human FLT3 at 1 uM using EAIYAAPFAKKK as substrate incubated for 40 mins in presence of [gamma-33ATP] by scintillation counting based radiometry assay relative to control
Receptor-type tyrosine-protein kinase FLT3 (Homo sapiens), sequence (P36888 whole entry): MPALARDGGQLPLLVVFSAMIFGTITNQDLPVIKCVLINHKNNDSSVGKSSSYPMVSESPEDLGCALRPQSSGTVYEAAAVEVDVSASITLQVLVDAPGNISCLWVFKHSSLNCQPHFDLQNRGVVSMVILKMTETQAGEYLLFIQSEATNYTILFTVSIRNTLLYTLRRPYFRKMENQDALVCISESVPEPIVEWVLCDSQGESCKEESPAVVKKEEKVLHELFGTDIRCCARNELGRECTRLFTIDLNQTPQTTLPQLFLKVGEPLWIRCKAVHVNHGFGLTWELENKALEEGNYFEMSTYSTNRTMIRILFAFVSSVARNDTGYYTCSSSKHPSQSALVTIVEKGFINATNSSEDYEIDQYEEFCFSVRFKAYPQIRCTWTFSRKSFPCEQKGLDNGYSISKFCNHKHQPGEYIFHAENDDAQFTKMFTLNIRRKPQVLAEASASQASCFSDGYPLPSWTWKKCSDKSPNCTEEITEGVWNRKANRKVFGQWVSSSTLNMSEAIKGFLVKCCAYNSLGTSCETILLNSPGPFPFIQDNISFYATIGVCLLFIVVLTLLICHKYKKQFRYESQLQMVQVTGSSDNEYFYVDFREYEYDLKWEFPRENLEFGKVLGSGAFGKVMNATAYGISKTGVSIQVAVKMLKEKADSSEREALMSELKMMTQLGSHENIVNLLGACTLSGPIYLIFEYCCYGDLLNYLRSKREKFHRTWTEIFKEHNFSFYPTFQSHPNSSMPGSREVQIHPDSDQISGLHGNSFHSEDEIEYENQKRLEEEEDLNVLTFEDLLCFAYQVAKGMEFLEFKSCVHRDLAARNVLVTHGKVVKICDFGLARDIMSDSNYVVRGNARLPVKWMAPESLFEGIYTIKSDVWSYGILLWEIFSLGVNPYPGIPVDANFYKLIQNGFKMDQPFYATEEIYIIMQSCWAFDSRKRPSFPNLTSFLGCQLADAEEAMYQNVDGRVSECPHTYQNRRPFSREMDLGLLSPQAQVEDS

[22] = tested on: MV4-11; test: Induction of apoptosis in human MV4-11 cells assessed as early apoptotic cells at 3 uM after 72 hrs by Annexin V FITC/PI staining based flow cytometry analysis (reference value: 2.73%); assay type: functional
[23] = tested on: MV4-11; test: Induction of cell cylce arrest in human MV4-11 cells assessed as accumulation of cells at G2 phase at 3 uM after 72 hrs by RNase A/propidium iodide staining based flow cytometry (reference value: 12.61%); assay type: functional; how it was run: as §1
[24] = Half life in BALB/c mouse at 2 mg/kg, iv measured upto 24 hrs by LC/MS/MS analysis; assay type: ADME, organism-based; settings: in vivo
[25] = target: Cyclin-dependent kinase 1/cyclin B1 (Homo sapiens) (UniProt P06493+P14635); test: Inhibition of CDK1/Cyclin B (unknown origin) assessed as residual activity at 1 uM relative to control; assay type: protein-complex assay
Cyclin-dependent kinase 1/cyclin B1 (Homo sapiens), sequence (P06493 whole entry, looked up): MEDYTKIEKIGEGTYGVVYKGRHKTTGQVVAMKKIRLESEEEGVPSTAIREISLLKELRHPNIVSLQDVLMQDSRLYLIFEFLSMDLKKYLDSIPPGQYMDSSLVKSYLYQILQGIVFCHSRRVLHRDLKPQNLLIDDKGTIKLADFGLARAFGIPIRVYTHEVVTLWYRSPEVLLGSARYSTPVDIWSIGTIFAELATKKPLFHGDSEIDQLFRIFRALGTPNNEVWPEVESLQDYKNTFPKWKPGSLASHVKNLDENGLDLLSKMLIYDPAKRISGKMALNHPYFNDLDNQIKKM
Cyclin-dependent kinase 1/cyclin B1 (Homo sapiens), sequence (P14635 whole entry, looked up): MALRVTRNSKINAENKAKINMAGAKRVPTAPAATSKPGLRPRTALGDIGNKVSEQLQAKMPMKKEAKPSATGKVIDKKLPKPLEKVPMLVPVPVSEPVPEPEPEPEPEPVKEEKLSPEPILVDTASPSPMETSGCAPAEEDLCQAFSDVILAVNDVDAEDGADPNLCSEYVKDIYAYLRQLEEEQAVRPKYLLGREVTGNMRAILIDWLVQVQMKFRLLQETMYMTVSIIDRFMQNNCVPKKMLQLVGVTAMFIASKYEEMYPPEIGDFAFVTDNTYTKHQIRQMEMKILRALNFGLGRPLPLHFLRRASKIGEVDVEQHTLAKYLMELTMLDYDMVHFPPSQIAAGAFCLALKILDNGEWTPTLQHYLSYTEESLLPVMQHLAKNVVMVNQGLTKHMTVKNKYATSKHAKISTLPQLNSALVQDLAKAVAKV

[26] = Tmax in BALB/c mouse at 10 mg/kg, po measured upto 24 hrs by LC/MS/MS analysis; assay type: ADME, organism-based; settings: in vivo
[27] = tested on: MV4-11; test: Induction of apoptosis in human MV4-11 cells assessed as necrotic cells at 3 uM after 72 hrs by Annexin V FITC/PI staining based flow cytometry analysis (reference value: 0.23%); assay type: functional
[28] = AUC in Sprague-Dawley rat at 5 mg/kg, iv measured upto 24 hrs by LC/MS/MS analysis; assay type: ADME, organism-based; set-up: route intravenous, dose 5 mg/kg, time <=24; settings: in vivo
[29] = tested on: MV4-11; test: Induction of apoptosis in human MV4-11 cells assessed as early apoptotic cells at 10 uM after 72 hrs by Annexin V FITC/PI staining based flow cytometry analysis (reference value: 2.73%); assay type: functional
[30] = Tmax in Sprague-Dawley rat at 5 mg/kg, iv measured upto 24 hrs by LC/MS/MS analysis; assay type: ADME, organism-based; settings: in vivo
[31] = AUC in BALB/c mouse at 2 mg/kg, iv measured upto 24 hrs by LC/MS/MS analysis; assay type: ADME, organism-based; set-up: route intravenous, dose 2 mg/kg, time <=24; settings: in vivo
[32] = tested on: MV4-11; test: Induction of cell cylce arrest in human MV4-11 cells assessed as accumulation of cells at G1 phase at 10 uM after 72 hrs by RNase A/propidium iodide staining based flow cytometry (reference value: 64.41%); assay type: functional; how it was run: as §1
[33] = Cmax in Sprague-Dawley rat at 20 mg/kg, po measured upto 24 hrs by LC/MS/MS analysis; assay type: ADME, organism-based; set-up: route oral, dose 20 mg/kg, time <=24; settings: in vivo
[34] = target: Protein kinase C theta (Homo sapiens) (UniProt Q04759); test: Inhibition of PKC theta (unknown origin) assessed as residual activity at 1 uM relative to control
Protein kinase C theta (Homo sapiens), sequence (Q04759 whole entry, looked up): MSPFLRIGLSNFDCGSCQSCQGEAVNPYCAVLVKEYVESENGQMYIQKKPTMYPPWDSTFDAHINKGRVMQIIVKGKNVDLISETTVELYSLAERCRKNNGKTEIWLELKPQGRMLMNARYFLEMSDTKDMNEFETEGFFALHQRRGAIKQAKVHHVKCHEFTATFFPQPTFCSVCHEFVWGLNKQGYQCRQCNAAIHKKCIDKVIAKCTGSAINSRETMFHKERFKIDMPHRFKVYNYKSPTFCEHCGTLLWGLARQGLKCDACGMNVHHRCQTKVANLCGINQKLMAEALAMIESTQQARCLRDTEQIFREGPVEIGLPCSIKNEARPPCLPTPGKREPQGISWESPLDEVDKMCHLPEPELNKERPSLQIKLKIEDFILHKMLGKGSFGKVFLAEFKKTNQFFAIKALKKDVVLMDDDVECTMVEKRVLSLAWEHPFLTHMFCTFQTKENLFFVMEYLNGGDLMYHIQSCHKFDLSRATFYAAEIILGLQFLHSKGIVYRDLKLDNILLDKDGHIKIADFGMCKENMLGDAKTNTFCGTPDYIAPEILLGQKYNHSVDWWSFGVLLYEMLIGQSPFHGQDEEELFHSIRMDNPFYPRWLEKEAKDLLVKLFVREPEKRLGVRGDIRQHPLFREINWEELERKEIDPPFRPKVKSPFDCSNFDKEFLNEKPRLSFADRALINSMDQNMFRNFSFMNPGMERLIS

Question: What does the source list for `Nc1ncc(-c2cc3ccccc3o2)c(N2CCC3(CCNC3=O)CC2)c1Cl`?
Answer: half-life [1]: 87 min; inhibition [2]: > 50%; Activity [3]: 75.73%; bioavailability [4]: 70%; viability at 3 µM [5]: 89.5%; Activity [6]: 1.8%; half-life [7]: 206 min; Activity [8]: 1.83%; GI50 [9]: 4.88 µM; GI50 [10]: 5.11 µM; Tmax [11]: 3 min; inhibition [12]: > 50%; bioavailability [13]: 33%; GI50 [14]: 0.65 µM; viability at 10 µM [15]: 83.4%; half-life [16]: 419 min; Activity [17]: 8.24%; clearance [18]: 23.8 mL/min/kg; Activity [19]: 0.59%; pKa [20]: 5.27; inhibition [21]: > 50%; Activity [22]: 1.81%; Activity [23]: 8.11%; half-life [24]: 22.2 min; Activity [25]: 61%; Tmax [26]: 20.4 min; Activity [27]: 0.42%; AUC at 24 h [28]: 8.92 µM·h; Activity [29]: 1.96%; Tmax [30]: 1.8 min; AUC at 24 h [31]: 1.55 µM·h; Activity [32]: 90.92%; Cmax [33]: 3.2 µM; Activity [34]: 61%
